Results published in ChEMBL document CHEMBL1143616, “Potent and selective Aurora inhibitors identified by the expansion of a novel scaffold for protein kinase inhibition” (J Med Chem, 2005).

Key:
[1] = test system: HCT-116; test: Antiproliferation activity against human colon cancer cell line (HCT116); format: functional, cell-based
Outline: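 HCT-116 cells seeded at 5000 cells/cm² in F12 with 10% FCS, 2 mM L-glutamine and penicillin/streptomycin, 37 °C, 5% CO₂. Next day, dilutions from a 10 mM DMSO stock were added to duplicate wells. After 72 h, cells were trypsinized and counted on a Multisizer 3 counter. Counts were expressed as % of untreated control wells, and IC50 was taken from a sigmoidal fit.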

[2] = target: T1, Aurora kinase A (Homo sapiens, UniProt O14965); test: Inhibition of Aurora kinase A
T1 sequence (O14965 whole entry): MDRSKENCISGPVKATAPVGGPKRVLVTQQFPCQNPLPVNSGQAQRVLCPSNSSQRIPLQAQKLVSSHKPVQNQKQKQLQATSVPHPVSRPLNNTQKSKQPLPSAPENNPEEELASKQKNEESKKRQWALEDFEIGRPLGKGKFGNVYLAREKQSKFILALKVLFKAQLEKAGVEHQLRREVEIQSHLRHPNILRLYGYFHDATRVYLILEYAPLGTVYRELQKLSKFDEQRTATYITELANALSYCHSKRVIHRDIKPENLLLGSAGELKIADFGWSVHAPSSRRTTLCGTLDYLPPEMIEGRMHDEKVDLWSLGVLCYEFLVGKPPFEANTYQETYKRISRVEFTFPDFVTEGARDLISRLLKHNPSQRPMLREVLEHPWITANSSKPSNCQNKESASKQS
Outline: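 GST-fused Aurora-A was made in insect cells and purified by GST affinity and gel filtration. Compounds were tested as 3-fold dilutions from 10 to 0.0005 µM. Reactions were stopped with EDTA and excess ATP, and substrate phosphorylation was read by streptavidin SPA bead counting.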

[3] = test system: HT-29; test: Antiproliferation activity against HT-29 cell line (HT-29); conditions: Homo sapiens
[4] = test system: HL-60; test: Antiproliferation activity against human HL-60 cell line
[5] = target: T2, Aurora kinase C (Homo sapiens, UniProt Q9UQB9); test: Inhibitory activity against Aurora kinase C
T2 sequence (Q9UQB9 whole entry): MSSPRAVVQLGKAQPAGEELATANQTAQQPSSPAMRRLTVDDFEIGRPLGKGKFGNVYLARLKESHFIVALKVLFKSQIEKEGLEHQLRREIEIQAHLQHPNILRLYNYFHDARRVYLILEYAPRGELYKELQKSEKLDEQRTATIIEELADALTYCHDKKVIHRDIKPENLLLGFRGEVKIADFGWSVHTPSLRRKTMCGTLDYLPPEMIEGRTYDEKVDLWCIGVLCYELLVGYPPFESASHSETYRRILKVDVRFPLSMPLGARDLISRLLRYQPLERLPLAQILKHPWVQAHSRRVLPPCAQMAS

[6] = test system: HeLa; test: Antiproliferation activity against HeLa cell line; conditions: Homo sapiens
[7] = target: T3, Aurora kinase B (Homo sapiens, UniProt Q96GD4); test: Inhibitory activity against Aurora kinase B
T3 sequence (Q96GD4 whole entry): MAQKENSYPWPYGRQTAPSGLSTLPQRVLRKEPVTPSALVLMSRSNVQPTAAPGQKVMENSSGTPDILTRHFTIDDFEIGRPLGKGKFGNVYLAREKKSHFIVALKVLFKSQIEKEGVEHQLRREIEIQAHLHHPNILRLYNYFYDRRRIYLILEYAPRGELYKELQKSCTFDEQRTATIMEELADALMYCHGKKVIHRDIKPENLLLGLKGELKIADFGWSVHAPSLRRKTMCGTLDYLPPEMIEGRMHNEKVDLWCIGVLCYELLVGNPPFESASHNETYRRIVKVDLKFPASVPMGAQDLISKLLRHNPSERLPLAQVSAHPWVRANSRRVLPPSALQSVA

[8] = target: T3, Aurora kinase B; test: Inhibition of Aurora kinase B
[9] = test system: A2780; test: cells; conditions: Homo sapiens
[10] = target: T2, Aurora kinase C; test: Inhibition of Aurora kinase C

IC50 [1] [nM] | IC50 [2] [nM] | SMILES | also measured
2200 | 100 | CCc1cccc(CC)c1NC(=O)N1Cc2n[nH]c(NC(=O)c3ccc(C(C)(C)C)cc3)c2C1 | –
2100 | 41 | CC(C)(C)c1ccc(C(=O)Nc2n[nH]c3c2CN(C(=O)c2ccco2)C3)cc1 | –
3000 | 130 | CC(C)(C)c1ccc(C(=O)Nc2n[nH]c3c2CN(C(=O)Cc2ccccc2)C3)cc1 | –
2000 | 5 | CC(C)(C)c1ccc(C(=O)Nc2[nH]nc3c2CN(C(=O)Cc2ccsc2)C3)cc1 | –
570 | 65 | CN1CCN(c2ccc(C(=O)Nc3[nH]nc4c3CN(C(=O)Cc3ccsc3)C4)cc2)CC1 | –
900 | 160 | CN1CCN(c2ccc(C(=O)Nc3n[nH]c4c3CN(C(=O)c3ccco3)C4)cc2)CC1 | –
45 | – | CCc1cccc(CC)c1NC(=O)N1Cc2n[nH]c(NC(=O)c3ccc(N4CCN(C)CC4)cc3)c2C1 [PHA-680632] | IC50 [3]: 80 nM; IC50 [4]: 130 nM; IC50 [5]: 120 nM; IC50 [6]: 410 nM; IC50 [7]: 135 nM; IC50 [8]: 135 nM; IC50 [9]: 110 nM; IC50 [10]: 120 nM
